Measurements published in ChEMBL document CHEMBL1145811, “Synthesis and antibacterial activity of a novel series of acylides: 3-O-(3-pyridyl)acetylerythromycin A derivatives” (J Med Chem, 2003).
Values after ≈ are worked out from the molar mass of the structure shown.

Tests used:
[1] = test system: Haemophilus influenzae; experiment: In vitro minimum inhibitory concentration for antibacterial activity against Haemophilus influenzae ATCC 33533 (ampicillin-resistant strain that produces beta-lactamase); assay type: functional
Summary of the method: (§1)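 Agar dilution MIC determined by the Japan Society of Chemotherapy standard method for aerobic bacteria.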

[2] = test system: Mus musculus; experiment: Effective dose in vivo, in mouse inoculated intraperitoneally with 5.80*10e7 CFU of erythromycin susceptible strain Staphylococcus aureus Smith; assay type: functional; conditions: ip
Summary of the method: (§2)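 Mouse protection test: mice were infected intraperitoneally with erythromycin-susceptible S. aureus Smith or S. pneumoniae IID553. Compounds were given orally 1 h after inoculation.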

[3] = test system: Staphylococcus aureus; experiment: In vitro minimum inhibitory concentration for antibacterial activity against Staphylococcus aureus B1 (inducibly MLSb-resistant strain encoded by the erm(C) gene); assay type: functional; summary of the method: as §1
[4] = test system: Staphylococcus aureus; experiment: In vitro minimum inhibitory concentration for antibacterial activity against Staphylococcus aureus SR138 (constitutively MLSb-resistant strain encoded by the erm(A) gene); assay type: functional; summary of the method: as §1
[5] = test system: Mus musculus; experiment: Effective dose in vivo, in mouse inoculated intraperitoneally with 1.47*10e3 CFU of erythromycin susceptible strain Streptococcus pneumoniae IID553; assay type: functional; conditions: ip; summary of the method: as §2
[6] = test system: Staphylococcus aureus; experiment: In vitro minimum inhibitory concentration for antibacterial activity against erythromycin susceptible strain Staphylococcus aureus Smith; assay type: functional
[7] = test system: Haemophilus influenzae; experiment: In vitro minimum inhibitory concentration for antibacterial activity against Haemophilus influenzae ATCC 43095 (ampicillin-susceptible strain that does not produce beta-lactamase); assay type: functional; summary of the method: as §1
[8] = test system: Streptococcus pneumoniae; experiment: In vitro minimum inhibitory concentration for antibacterial activity against Streptococcus pneumoniae 210 (efflux-resistant strain encoded by the mef(A) gene); assay type: functional; summary of the method: as §1
[9] = test system: Streptococcus pneumoniae; experiment: In vitro minimum inhibitory concentration for antibacterial activity against Streptococcus pneumoniae 211 (MLSb-resistant strain encoded by the erm(B) gene); assay type: functional; summary of the method: as §1
[10] = test system: Streptococcus pneumoniae; experiment: In vitro minimum inhibitory concentration for antibacterial activity against erythromycin-susceptible strain Streptococcus pneumoniae IID553; assay type: functional
Summary of the method: (§3)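 MIC by agar dilution following the Japan Society of Chemotherapy standard method for aerobic bacteria. S. aureus 209P-JC and S. pneumoniae IID553 are erythromycin-susceptible strains.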

[11] = test system: Streptococcus pneumoniae; experiment: In vitro minimum inhibitory concentration for antibacterial activity against erythromycin susceptible strain Streptococcus pneumoniae IID553; assay type: functional
[12] = test system: Staphylococcus aureus; experiment: In vitro minimum inhibitory concentration for antibacterial activity against erythromycin-susceptible strain Staphylococcus aureus […]; assay type: functional; summary of the method: as §3
[13] = Maximum concentration in the serum of mice following a single oral dose of 10 mg/kg (data represent mean in 3 mice); assay type: ADME, organism-based; set-up: dose 10 mg/kg, route oral; conditions: mouse
Summary of the method: (§4)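 Mice received a single 10 mg/kg oral dose. Serum and lung were sampled for drug levels. Cmax is in µg/mL and AUC over 0–8 h is in µg·h/mL. Values are the mean of three mice.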

[14] = test system: Mus musculus; experiment: Survival rate of mouse inoculated intraperitoneally with 5.05*10e7 CFU of erythromycin-susceptible strain Streptococcus pneumoniae IID553 after treatment with 0.3 mg of compound; assay type: functional
Summary of the method: (§5)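 Mouse protection test: mice were infected intraperitoneally with 5.05 × 10^7 CFU/mouse, then given the macrolide orally 1 h after inoculation. Survival was recorded as the read-out.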

[15] = Area under the curve was determined for the compound from the serum of mice following a single oral dose of 10 mg/kg (data represent mean in 3 mice); assay type: ADME, organism-based; set-up: dose 10 mg/kg, route oral; conditions: mouse, read-out: AUC 0-8; summary of the method: as §4
[16] = Area under the curve was determined for the compound from the lung of mice following a single oral dose of 10 mg/kg (data represent mean in 3 mice); assay type: ADME, organism-based; set-up: dose 10 mg/kg, route oral; conditions: mouse, read-out: AUC 0-8; summary of the method: as §4
[17] = Maximum concentration in the lung of mice following a single oral dose of 10 mg/kg (data represent mean in 3 mice); assay type: ADME, organism-based; set-up: dose 10 mg/kg, route oral; conditions: mouse; summary of the method: as §4
[18] = test system: Mus musculus; experiment: Survival rate of mouse inoculated intraperitoneally with 5.05*10e7 CFU of erythromycin-susceptible strain Streptococcus pneumoniae IID553 after treatment with 3 mg of compound; assay type: functional; summary of the method: as §5
[19] = test system: Mus musculus; experiment: Effective dose in vivo, in mouse inoculated intraperitoneally with 5.09*10e7 CFU of erythromycin susceptible strain Staphylococcus aureus Smith; assay type: functional; conditions: ip; summary of the method: as §2
[20] = test system: Mus musculus; experiment: Effective dose in vivo, in mouse inoculated intraperitoneally with 7.05*10e2 CFU of erythromycin susceptible strain Streptococcus pneumoniae IID553; assay type: functional; conditions: ip; summary of the method: as §2

SMILES | MIC [1] | ED50 [2] | MIC [3] | MIC [4] | ED50 [5] | MIC [6] | MIC [7] | MIC [8] | MIC [9] | MIC [10] | MIC [11] | MIC [12] | Cmax [13] | Survival rate [14] | AUC [15] | AUC [16] | Cmax [17] | Survival rate [18] | ED50 [19] | ED50 [20]
CC[C@H]1OC(=O)[C@H](C)[C@@H](OC(=O)Cc2cccnc2)[C@H](C)[C@@H](OC2O[C@H](C)C[C@H](N(C)C)[C@H]2O)[C@@](C)(OC)C[C@@H](C)C(=O)[C@H](C)[C@H]2OC(=O)O[C@@]21C (some centres undefined) | 3.13 µg/mL (≈ 4.26 µM) | 17.5 mg/kg | 0.39 µg/mL (≈ 0.531 µM) | > 100 µg/mL | 51.1 mg/kg | 0.2 µg/mL (≈ 0.272 µM) | 3.13 µg/mL (≈ 4.26 µM) | 0.2 µg/mL (≈ 0.272 µM) | > 100 µg/mL | 0.05 µg/mL (≈ 0.068 µM) | 0.05 µg/mL (≈ 0.068 µM) | 0.2 µg/mL (≈ 0.272 µM) | – | – | – | – | – | – | – | –
CC[C@H]1OC(=O)[C@H](C)[C@@H](OC(=O)Cc2cccnc2)[C@H](C)[C@@H](OC2O[C@H](C)C[C@H](N(C)C)[C@H]2O)[C@@](C)(OC)C[C@@H](C)C(=O)[C@H](C)[C@H]2NC(=O)O[C@@]21C (some centres undefined) | 3.13 µg/mL (≈ 4.26 µM) | 6.99 mg/kg | 0.39 µg/mL (≈ 0.531 µM) | > 100 µg/mL | 17.5 mg/kg | 0.2 µg/mL (≈ 0.273 µM) | 3.13 µg/mL (≈ 4.26 µM) | 0.1 µg/mL (≈ 0.136 µM) | > 100 µg/mL | 0.05 µg/mL (≈ 0.0681 µM) | 0.05 µg/mL (≈ 0.0681 µM) | 0.05 µg/mL (≈ 0.0681 µM) | – | – | – | – | – | – | – | –
CC[C@H]1OC(=O)[C@H](C)[C@@H](OC(=O)Cc2cccnc2)[C@H](C)[C@@H](OC2O[C@H](C)C[C@H](N(C)C)[C@H]2O)[C@@]2(C)C[C@@H](C)[C@H](OC(=O)O2)[C@H](C)[C@H]2OC(=O)O[C@@]21C (some centres undefined) | 0.78 µg/mL (≈ 1.04 µM) | – | 0.2 µg/mL (≈ 0.267 µM) | > 100 µg/mL | – | – | 0.78 µg/mL (≈ 1.04 µM) | 0.1 µg/mL (≈ 0.134 µM) | 100 µg/mL (≈ 134 µM) | 0.025 µg/mL (≈ 0.0334 µM) | – | 0.1 µg/mL (≈ 0.134 µM) | 120 ng/mL | 30% | 230 ng·h/mL | 2460 ng·h/mL | 1350 ng/mL | 90% | – | –
CC[C@H]1OC(=O)[C@H](C)[C@@H](O[C@H]2C[C@@](C)(OC)[C@@H](O)[C@H](C)O2)[C@H](C)[C@@H](O[C@@H]2O[C@H](C)C[C@H](N(C)C)[C@H]2O)[C@](C)(O)C[C@@H](C)CN(C)[C@H](C)[C@@H](O)[C@]1(C)O [AZITHROMYCIN] | 1.56 µg/mL (≈ 2.08 µM) | – | > 100 µg/mL | > 100 µg/mL | – | 0.78 µg/mL (≈ 1.04 µM) | 1.56 µg/mL (≈ 2.08 µM) | 0.78 µg/mL (≈ 1.04 µM) | > 100 µg/mL | 0.1 µg/mL (≈ 0.134 µM) | 0.1 µg/mL (≈ 0.134 µM) | 0.39 µg/mL (≈ 0.521 µM) | – | 50% | – | – | – | 100% | 15.7 mg/kg | 13.9 mg/kg
CC[C@H]1OC(=O)[C@H](C)[C@@H](O[C@H]2C[C@@](C)(OC)[C@@H](O)[C@H](C)O2)[C@H](C)[C@@H](O[C@@H]2O[C@H](C)C[C@H](N(C)C)[C@H]2O)[C@](C)(OC)C[C@@H](C)C(=O)[C@H](C)[C@@H](O)[C@]1(C)O [CLARITHROMYCIN] | 3.13 µg/mL (≈ 4.18 µM) | 7.6 mg/kg | > 100 µg/mL | > 100 µg/mL | 13.5 mg/kg | 0.2 µg/mL (≈ 0.267 µM) | 6.25 µg/mL (≈ 8.36 µM) | 0.78 µg/mL (≈ 1.04 µM) | > 100 µg/mL | 0.05 µg/mL (≈ 0.0668 µM) | 0.025 µg/mL (≈ 0.0334 µM) | 0.1 µg/mL (≈ 0.134 µM) | 1210 ng/mL | 50% | 1310 ng·h/mL | 30400 ng·h/mL | 14100 ng/mL | 100% | – | –
CC[C@H]1OC(=O)[C@H](C)[C@@H](O[C@H]2C[C@@](C)(OC)[C@@H](O)[C@H](C)O2)[C@H](C)[C@@H](O[C@@H]2O[C@H](C)C[C@H](N(C)C)[C@H]2O)[C@](C)(O)C[C@@H](C)C(=O)[C@H](C)[C@@H](O)[C@]1(C)O [ERYTHROMYCIN] | – | – | – | – | – | 0.2 µg/mL (≈ 0.273 µM) | – | – | – | – | 0.1 µg/mL (≈ 0.136 µM) | – | – | – | – | – | – | – | 56.6 mg/kg | 111 mg/kg
